The results in this text go back to ChEMBL document CHEMBL6115053, “Optimization and Characterization of N-Acetamide Indoles as Antimalarials That Target PfATP4” (J Med Chem, 2025).

Converted amounts (≈) assume the structure as drawn. “And” between values parts separate entries of the source, which are not always exact repeats. Equal values may be shown once. The source made the active and inactive calls. The rule behind the calls is not given here.

One may read the logD as the decadic logarithm of the distribution of all forms, ionised or not, between an organic phase and buffer at a given pH. By CC50 is commonly meant the concentration at which the toxic effect on the cells reaches its halfway point. Usually EC50 stands for the concentration that produces a half-maximal response. As a reminder, the IC50 is the concentration that inhibits the measured activity by half. One may read the kinetic solubility as the concentration staying in solution when a stock, usually in DMSO, is diluted into the medium.

Series [1] in a line: Lipophilicity, logD of compound at pH 7.4 by shake-flask method. Type of series: physicochemical. The note with it: buffer.
In series [2] the test system is HepG2. In words: Cytotoxicity against human HepG2 cells assessed as inhibition of cell growth incubated for 48 hrs by celltiterglo assay. Conditions: hepg2, 48 h. It counts as toxicity, cell-based. (ATP-based viability assays read luminescence as a measure of living cells.)
For series [3], the system named is Plasmodium falciparum. The series can be described thus: Antiplasmodial activity against asexual Plasmodium falciparum 3D7 infected in human […] cells assessed as reduction in parasite growth measured for 72 hrs by LDH assay. It counts as functional, organism-based. Conditions: 3D7, 72 h.
The test system of series [4] is Plasmodium falciparum. The series can be described thus: Antiplasmodial activity against N-(2,6-difluorophenyl)-2-(6-(5-methyl-1,3,4-oxadiazol-2-yl)-1H-indol-1-yl)acetamide-resistant Plasmodium falciparum Dd2 harboring plasmodium falciparum ATP4 F156L mutant by SYBR green staining based analysis. Type of series: functional, organism-based.
For series [5], the system named is Plasmodium falciparum. In words: Antiplasmodial activity against W454-resistant population 1 Plasmodium falciparum 3D7 harboring Plasmodium falciparum ATP4 L928F mutant by LDH assay. Type of series: functional, organism-based.
The subject of series [6] is Plasmodium falciparum. The series can be described thus: Antimalarial activity against trophozoite stage Plasmodium falciparum 3D7 at 10 times EC50 incubated for 48 hrs by SYBR Green dye based analysis. It counts as functional, organism-based.
The target of series [7] is T1, P-type sodium-transporting ATPase4 (Plasmodium falciparum (isolate 3D7)) (UniProt A0A143ZZK9).
T1 sequence (whole entry): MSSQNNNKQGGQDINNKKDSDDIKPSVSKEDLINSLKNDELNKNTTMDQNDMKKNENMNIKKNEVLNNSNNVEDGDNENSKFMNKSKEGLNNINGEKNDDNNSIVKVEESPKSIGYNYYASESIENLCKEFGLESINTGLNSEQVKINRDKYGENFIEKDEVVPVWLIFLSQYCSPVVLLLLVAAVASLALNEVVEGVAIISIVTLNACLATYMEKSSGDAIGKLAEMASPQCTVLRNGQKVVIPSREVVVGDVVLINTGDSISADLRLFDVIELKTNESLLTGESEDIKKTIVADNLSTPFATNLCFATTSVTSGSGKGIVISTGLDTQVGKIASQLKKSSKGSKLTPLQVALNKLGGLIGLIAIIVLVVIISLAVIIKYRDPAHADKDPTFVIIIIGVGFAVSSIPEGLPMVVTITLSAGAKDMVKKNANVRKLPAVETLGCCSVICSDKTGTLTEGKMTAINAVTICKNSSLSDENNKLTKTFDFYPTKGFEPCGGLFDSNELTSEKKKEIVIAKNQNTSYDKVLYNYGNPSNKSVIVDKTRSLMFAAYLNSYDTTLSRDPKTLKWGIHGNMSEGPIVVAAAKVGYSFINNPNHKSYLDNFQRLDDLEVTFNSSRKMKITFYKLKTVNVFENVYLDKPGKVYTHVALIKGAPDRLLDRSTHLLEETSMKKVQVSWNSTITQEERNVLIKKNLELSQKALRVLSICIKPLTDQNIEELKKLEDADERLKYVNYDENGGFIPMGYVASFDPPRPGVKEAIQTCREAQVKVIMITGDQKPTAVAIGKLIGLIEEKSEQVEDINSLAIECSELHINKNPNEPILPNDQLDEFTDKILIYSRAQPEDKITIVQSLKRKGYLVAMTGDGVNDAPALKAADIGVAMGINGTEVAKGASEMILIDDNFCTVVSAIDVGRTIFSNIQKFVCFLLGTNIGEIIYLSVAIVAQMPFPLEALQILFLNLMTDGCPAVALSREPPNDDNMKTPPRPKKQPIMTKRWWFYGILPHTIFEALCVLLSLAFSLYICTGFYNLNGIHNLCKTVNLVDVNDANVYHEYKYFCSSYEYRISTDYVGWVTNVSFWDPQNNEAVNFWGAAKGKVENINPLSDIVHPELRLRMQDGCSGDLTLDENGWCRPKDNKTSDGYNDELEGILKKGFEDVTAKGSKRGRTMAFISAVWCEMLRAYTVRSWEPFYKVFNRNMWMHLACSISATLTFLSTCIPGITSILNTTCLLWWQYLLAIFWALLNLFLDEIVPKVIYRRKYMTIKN
In words: Inhibition of Plasmodium falciparum 3D7 ATP4 assessed as increase in Na+ concentration in parasite cytosol upto 1000 nM measured for 60 mins. Type of series: subcellular.

Series [8] relates to Plasmodium falciparum. The series can be described thus: Antiplasmodial activity against W454-resistant population 2 Plasmodium falciparum 3D7 harboring Plasmodium falciparum ATP4 L928F mutant by LDH assay. Type of series: functional, organism-based.
The test system of series [9] is Plasmodium falciparum. In words: Antiplasmodial activity against Plasmodium falciparum 3D7 infected in human […] cells incubated for 72 hrs. Type of series: functional, organism-based. The note with it: 3D7, 72 h.
Series [10] has as its system Plasmodium falciparum. The series can be described thus: Antimalarial activity against Plasmodium falciparum NF54 infected assessed as inhibition of female gamete formation incubated for 48 hrs by automated bright field microscopic analysis. Type of series: functional, organism-based. Conditions: NF54, 48 h.
Series [11] deals with T2, P-type sodium-transporting ATPase4 (Plasmodium falciparum (isolate 3D7), UniProt A0A143ZZK9).
T2 sequence (A0A143ZZK9 whole entry): T1 sequence (whole entry)
In words: Inhibition of Plasmodium falciparum 3D7 ATP4 assessed as increase in Na+ concentration in parasite cytosol measured for 60 mins. It counts as subcellular.

Series [12] concerns Plasmodium falciparum. In words: Antiplasmodial activity against Plasmodium falciparum 3D7 infected in human […] cells. Type of series: functional, organism-based.
Series [13] deals with Plasmodium falciparum. In words: Antiplasmodial activity against N-(2,6-difluorophenyl)-2-(6-(5-methyl-1,3,4-oxadiazol-2-yl)-1H-indol-1-yl)acetamide-resistant Plasmodium falciparum Dd2 harboring plasmodium falciparum ATP4 D425E mutant by SYBR green staining based analysis. It counts as functional, organism-based.
In series [14] the test system is Plasmodium falciparum. The series can be described thus: Antiplasmodial activity against N-(2,6-difluorophenyl)-2-(6-(5-methyl-1,3,4-oxadiazol-2-yl)-1H-indol-1-yl)acetamide-resistant Plasmodium falciparum Dd2 harbouring ATP4 genome with 2.8 fold CNV by SYBR green staining based analysis. It counts as functional, organism-based.
The subject of series [15] is Plasmodium falciparum. In words: Antiplasmodial activity against multidrug-resistant Plasmodium falciparum Dd2 harboring plasmodium falciparum ATP4 G358S mutant by SYBR green staining based analysis. Type of series: functional, organism-based.
Series [16] in a line: Metabolic stability in mouse liver microsome assessed as intrinsic clearance. Type of series: ADME. Conditions: microsomes.
In series [17] the test system is Plasmodium falciparum. In words: Antiplasmodial activity against Plasmodium falciparum 3D7 infected in RBC assessed as reduction in parasite growth measured for 8 hrs by Giemsa-staining based microscopic analysis. It counts as functional, organism-based. In outline:
(§1)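 Giemsa-stained thin smears were read at 8 h and the percentages of extracellular and intracellular parasites counted, compared with untreated parasites at 0 h.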

Series [18] has as its system Plasmodium falciparum. The series can be described thus: Antiplasmodial activity against W454-resistant population 3 Plasmodium falciparum 3D7 harboring Plasmodium falciparum ATP4 L928F mutant by LDH assay. Type of series: functional, organism-based.
Series [19] concerns HepG2. In words: Cytotoxicity against human HepG2 cells. It counts as functional.
The subject of series [20] is Plasmodium falciparum. The series can be described thus: Antiplasmodial activity against multidrug-resistant Plasmodium falciparum Dd2 harboring plasmodium falciparum ATP4 I398F/P990R/D1247Y mutant by SYBR green staining based analysis. Type of series: functional, organism-based.
The subject of series [21] is Plasmodium falciparum. In words: Antiplasmodial activity against Plasmodium falciparum 3D7 infected in RBC assessed as reduction in extracellular parasite growth measured for 8 hrs by Giemsa-staining based microscopic analysis. It counts as functional. Also on record: scale not given: the % may be the effect or the level left. The procedure, abridged: as §1
The subject of series [22] is Plasmodium falciparum. The series can be described thus: Antimalarial activity against Plasmodium falciparum NF54 infected assessed as inhibition of male gamete formation incubated for 48 hrs by automated bright field microscopic analysis. The note with it: NF54, 48 h. Type of series: functional, organism-based.
Series [23] in a line: Metabolic stability in rat hepatocyte […] assessed as intrinsic clearance measured per 10^6 cells. Type of series: ADME, cell-based. The note with it: hepatocytes.
The nature of series [24]: Aqueous solubility in PBS buffer at pH 7.4. Type of series: physicochemical.
Series [25] in a line: Metabolic stability in human liver microsome assessed as intrinsic clearance. Conditions: microsomes. Type of series: ADME. For orientation: Liver microsomes are vesicles of endoplasmic reticulum, rich in cytochrome P450 enzymes.
Series [26] in a line: Inhibition of Plasmodium falciparum Dd2 ATP4 G358S mutant assessed as reduction in Na+-ATPase activity incubated for 10 mins in presence of ATP. In outline:
(§2)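 Membranes were prepared from Dd2-Polδ parasites (wild-type PfATP4) or Dd2-Polδ-PfATP4G358S parasites. ATPase activity was read as Pi production, with 1 mM Na2ATP, at high [Na+] (152 mM) and low [Na+] (2 mM). PfATP4-associated activity is the high-Na+ minus low-Na+ Pi, expressed as % of the high-Na+ control, over a concentration range. Data are means ± SEM of 2–5 independent membrane preparations.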

In series [27] the target is T2, P-type sodium-transporting ATPase4. The series can be described thus: Inhibition of Plasmodium falciparum 3D7 ATP4.
Series [28] is described as follows: Inhibition of Plasmodium falciparum Dd2 ATP4 assessed as reduction in Na+-ATPase activity incubated for 10 mins in presence of ATP. In outline:
as §2

The target of series [29] is T1, P-type sodium-transporting ATPase4 (Plasmodium falciparum (isolate 3D7)). The series can be described thus: Inhibition of Plasmodium falciparum 3D7 ATP4 assessed as reduction in Na+-ATPase activity at 2 uM incubated for 10 mins under high [Na+] condition in absence of KAE609.

In the case of `Cc1nnc(-c2ccc3ccn(CC(=O)Nc4ccccc4Cl)c3c2)o1`, the logD in series [1] was found to be 3.1. Also, the half-maximal cytotoxic concentration (CC50) in series [2] and in series [19] was over 40 µM in each case. Besides, the half-maximal effective concentration (EC50) in series [3] is 0.667 µM; in [4], 1.16 µM; in series [5] it was over 10 µM; in series [8], over 10 µM; in [9], 0.569 µM; in [10], 5 µM. In addition, the EC50 in series [12] was 0.667 µM; in [13], 0.786 µM; in [14], 0.901 µM; in series [15], 1.28 µM; in series [18], over 10 µM; in series [20] it was 2.54 µM. In addition, in series [22], the EC50 is 3.6 µM. Besides, the outcome in [6] and in series [17] was Active. Also, in [7], the inhibition entry is “Active”. For the same compound, the half-maximal inhibitory concentration (IC50) in series [11] is about 0.4 µM. Also, the figures for the “intrinsic clearance (CLint)” value in series [16], in [23] and in [25] were 410 µL/min/mg, over 92 uL/min/10^6 cells and over 462 µL/min/mg, respectively. Besides, in [21], the Activity is given as 3.5%. In series [24], this compound showed a solubility (kinetic) of 10.9 µM (≈ 4 µg/mL).

`Cn1cc(-c2ccc3c(C#N)cn(CC(=O)Nc4ccccc4Cl)c3c2)cn1` came in with a log distribution coefficient (logD) in series [1] of 3. The CC50 in series [2] is over 40 µM. Further, the concentration for a half-maximal effect (EC50) in series [3] turned out to be 0.24 µM. Also, the IC50 in series [26] was 1.1 µM; in series [27], 0.15 µM; in [28], 0.23 µM and 1.1 µM. In addition, in series [29], the inhibition result is “Active”. For the same compound, the results for the “intrinsic clearance (CLint)” value in series [23] and in series [25] were 59 uL/min/10^6 cells and 62 µL/min/mg, respectively. Moreover, the kinetic solubility in [24] is 4.9 µM (≈ 1.91 µg/mL).
